Assay results taken from ChEMBL document CHEMBL1153886, “Synthesis, analgesic and anti-inflammatory activities of novel 3-(4-acetamido-benzyl)-5-substituted-1,2,4-oxadiazoles” (2009).

Legend:
Format in all cases: functional
Mus musculus [1] = experiment: Antiinflammatory activity against carrageenan-induced paw edema in C57BL/6 mouse assessed as inhibition of paw edema at 100 mg/kg, po administered 1 hr before carrageenan challenge measured 4 hrs after carrageenan challenge relative to control
Method in brief: (§1)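 Male C57BL/6 mice dosed orally at 100 mg/kg as a suspension in 5% carboxymethylcellulose 1 h before challenge. 0.05 ml of 1% w/v carrageenan in 0.9% sterile saline injected subcutaneously into right hind paw plantar region under light anaesthesia. Paw volume by digital plethysmometry immediately and 4 h later. Percent inhibition ± SEM vs vehicle group; diclofenac sodium 100 mg/kg p.o. as standard.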

Mus musculus [2] = experiment: Antiinflammatory activity against carrageenan-induced paw edema in C57BL/6 mouse assessed as increase in paw volume at 100 mg/kg, po administered 1 hr before carrageenan challenge measured 4 hrs after carrageenan challenge relative to control; method in brief: as §1
Mus musculus [3] = experiment: Analgesic activity in C57BL/6 mouse assessed as decrease in acetic acid-induced writhing at 100 mg/kg, po administered 1 hr before acetic acid challenge measured during 30 mins of acetic acid challenge relative to control; parameters: scale not given: the % may be the effect or the level left
Method in brief: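 Male C57BL/6 mice given 100 mg/kg orally (suspension in 5% carboxymethylcellulose) 1 h before i.p. injection of 0.25 ml 0.6% v/v acetic acid. Writhes counted over 30 min after injection. Percent inhibition calculated against mean writhing count of the control group; diclofenac sodium 100 mg/kg p.o. as standard.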

| SMILES | inhibition in vivo at 100 mg/kg (Mus musculus [1]) [%] | Activity (Mus musculus [2]) [%] | Activity (Mus musculus [3]) [%] |
| --- | --- | --- | --- |
| CC(=O)Nc1ccc(Cc2noc(CCC(=O)O)n2)cc1 | 75.3 | 18 | 46.43 |
| CC(=O)Nc1ccc(Cc2noc(CCC(=O)Nc3ccc(F)cc3F)n2)cc1 | 52 | 34 | -0.6 |
| COc1ccc(NC(=O)CCc2nc(Cc3ccc(NC(C)=O)cc3)no2)cc1 | 49.3 | 37 | 67.26 |
| CC(=O)Nc1ccc(Cc2noc(CCC(=O)Nc3ccccc3F)n2)cc1 | 67.1 | 24 | -23.21 |
| CC(=O)Nc1ccc(Cc2noc(CCC(=O)Nc3ccccc3)n2)cc1 | 34.2 | 48 | -13.1 |
| COc1cccc(NC(=O)CCc2nc(Cc3ccc(NC(C)=O)cc3)no2)c1 | 35.6 | 47 | -7.14 |
| C#Cc1cccc(NC(=O)CCc2nc(Cc3ccc(NC(C)=O)cc3)no2)c1 | 84.9 | 11 | 61.31 |
| CC(=O)Nc1ccc(Cc2noc(CCC(=O)Nc3cccnc3)n2)cc1 | 87.7 | 9 | 80.95 |
| COc1ccccc1NC(=O)CCc1nc(Cc2ccc(NC(C)=O)cc2)no1 | 87.7 | 9 | 73.81 |
| CC(=O)Nc1ccc(Cc2noc(CCC(=O)NCc3ccccc3)n2)cc1 | 76.7 | 17 | -0.6 |
| COc1ccc(NC(=O)CCc2nc(Cc3ccc(NC(C)=O)cc3)no2)cc1F | 60.3 | 29 | 36.9 |
| CC(=O)Nc1ccc(Cc2noc(CCC(=O)Nc3cccc(C)c3)n2)cc1 | 16.4 | 61 | 67.26 |
| CC(=O)Nc1ccc(Cc2noc(CCC(=O)Nc3ccc(F)cc3)n2)cc1 | 64.4 | 26 | 67.86 |
| CC(=O)Nc1ccc(Cc2noc(CCC(=O)Nc3ccc(C(F)(F)F)cc3)n2)cc1 | 37 | 46 | 31.55 |
| COc1ccc(NC(=O)CCc2nc(Cc3ccc(NC(C)=O)cc3)no2)cc1OC | 95.9 | 3 | 80.36 |
| O=C([O-])Cc1ccccc1Nc1c(Cl)cccc1Cl.[Na+] [DICLOFENAC SODIUM] | 50.7 | 36 | 77.38 |
